From ChEMBL document CHEMBL4825669, “Synthesis, Molecular Pharmacology, and Structure-Activity Relationships of 3-(Indanoyl)indoles as Selective Cannabinoid Type 2 Receptor Antagonists” (J Med Chem, 2021) come the findings set out here.

Test [1] has as its target T1, Cannabinoid receptor 2 (Homo sapiens, UniProt P34972). Briefly: Displacement of [3H]-CP55940 from human CB2 receptor expressed in CHO cells at 1 uM incubated for 90 mins by liquid scintillation spectrophotometry relative to control. The class given is cell-based. An outline of the steps: (§1)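 Membrane protein was 100 μg for CHO-hCB1 and 50 μg for CHO-hCB2. Incubation 90 min at room temperature. Nonspecific binding set with 10 μM WIN-55,212-2. Stopped by GF/B filtration with three ice-cold washes, then liquid scintillation counting.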

Test [2] concerns the target T2, Cannabinoid receptor 1 (Homo sapiens, UniProt P21554). Briefly: Displacement of [3H]-CP55940 from human CB1 receptor expressed in CHO cells at 1 uM incubated for 90 mins by liquid scintillation spectrophotometry relative to control. It is filed as cell-based. An outline of the steps:
as §1
In general terms: Displacement assays read how much labelled ligand stays bound in the presence of the test substance.

Test [3] has as its target T1, Cannabinoid receptor 2. Briefly: Binding affinity to human CB2 receptor assessed as free binding energy. The class given is cell-based. The following applies: CHO, filed as antagonist.
A further test deals with CHO. Briefly: Selectivity index, ratio of Ki for human CB1 receptor expressed in CHO cells to Ki for human CB2 receptor expressed in CHO cells. It is filed as cell-based.
The target of test [4] is T1, Cannabinoid receptor 2. Briefly: Displacement of [3H]-CP55940 from human CB2 receptor expressed in CHO cells incubated for 90 mins by liquid scintillation spectrophotometry relative to control. It is filed as cell-based. An outline of the steps:
as §1

For test [5], the target named is T1, Cannabinoid receptor 2. Briefly: Antagonist activity at human CB2 receptor expressed in CHO cell membrane assessed as stimulation of [35S]GTPgammaS binding at 10 uM by liquid scintillation spectrophotometry. The class given is functional, cell membranes. On the set-up: scale not given: the % may be the effect or the level left. An outline of the steps:
(§2)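 CHO cell membranes expressing hCB2, 25 or 50 µg protein, incubated in triplicate with 0.1 nM [35S]GTPγS. Buffer: 20 mM HEPES, 100 mM NaCl, 10 mM MgCl2, 0.05% BSA, 20 units/L adenosine deaminase. Reaction 30 min at 30 °C, stopped by filtration on GF/B with ice-cold washes, counted by liquid scintillation. Nonspecific binding set with 10 μM unlabelled GTPγS.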
(In general: Binding of GTPγS marks nucleotide exchange on a G protein.)

The target of test [6] is T2, Cannabinoid receptor 1. Briefly: Binding affinity to human CB1 receptor assessed as free binding energy. To be noted: CHO, filed as antagonist. The class given is cell-based.
Test [7] has as its target T2, Cannabinoid receptor 1. Briefly: Displacement of [3H]-CP55940 from human CB1 receptor expressed in CHO cells incubated for 90 mins by liquid scintillation spectrophotometry relative to control. The class given is cell-based. An outline of the steps:
as §1

Test [8] addresses T1, Cannabinoid receptor 2. Briefly: Antagonist activity at human CB2 receptor expressed in CHO cell membrane assessed as reduction in CP55940-induced [35S]GTPgammaS binding by liquid scintillation spectrophotometry. The class given is functional, cell membranes. An outline of the steps: as §2

T2 sequence (P21554 whole entry): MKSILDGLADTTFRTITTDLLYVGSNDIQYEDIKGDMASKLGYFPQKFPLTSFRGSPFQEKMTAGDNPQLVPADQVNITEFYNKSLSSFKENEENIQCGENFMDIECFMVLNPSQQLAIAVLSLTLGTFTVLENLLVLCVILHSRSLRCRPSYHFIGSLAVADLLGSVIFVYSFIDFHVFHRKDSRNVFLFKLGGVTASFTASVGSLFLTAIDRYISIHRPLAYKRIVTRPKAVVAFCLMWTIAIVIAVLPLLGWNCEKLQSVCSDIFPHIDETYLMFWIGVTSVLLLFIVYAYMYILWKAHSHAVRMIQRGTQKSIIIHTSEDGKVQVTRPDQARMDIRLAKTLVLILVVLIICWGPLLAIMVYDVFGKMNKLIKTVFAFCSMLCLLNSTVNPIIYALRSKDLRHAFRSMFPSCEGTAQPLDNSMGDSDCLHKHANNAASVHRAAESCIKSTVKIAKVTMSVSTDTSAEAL
T1 sequence (P34972 whole entry): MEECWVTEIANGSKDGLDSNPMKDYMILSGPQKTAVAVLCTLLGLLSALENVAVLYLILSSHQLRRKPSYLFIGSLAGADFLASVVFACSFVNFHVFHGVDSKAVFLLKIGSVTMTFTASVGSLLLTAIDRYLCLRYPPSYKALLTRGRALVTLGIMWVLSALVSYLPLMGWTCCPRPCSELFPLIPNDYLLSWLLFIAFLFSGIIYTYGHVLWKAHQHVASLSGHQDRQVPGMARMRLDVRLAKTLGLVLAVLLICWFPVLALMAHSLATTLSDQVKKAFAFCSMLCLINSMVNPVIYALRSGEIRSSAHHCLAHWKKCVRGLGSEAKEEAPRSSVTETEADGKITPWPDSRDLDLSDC

Consider `CCOC(=O)Cn1cc(C(=O)c2ccc3c(c2)CC(C)(C)C3)c2ccccc21`, for which the Activity at Cannabinoid receptor 2 [1] came out at 18%; at Cannabinoid receptor 1 [2], 19.4%.

As to `CCCCn1c(C)c(C(=O)c2ccc3c(c2)CC(C)(C)C3)c2ccccc21`, the Activity at Cannabinoid receptor 2 [1] (filed as antagonist) is 85.4%; on Cannabinoid receptor 1 [2], 43.5%.

As usually defined, the Ki is the equilibrium dissociation constant of an inhibitor or competing ligand from its target. As to `CCCn1cc(C(=O)c2ccc3c(c2)CC(C)(C)C3)c2ccccc21`, the figures for the deltaG on Cannabinoid receptor 2 [3] and at Cannabinoid receptor 1 [6] were -9.45 kcal/mol and -7.68 kcal/mol, respectively. Also, the Selectivity Index in the test with CHO is 19.7. The Activity at Cannabinoid receptor 2 [1] (filed as antagonist) came to 90.5%; at Cannabinoid receptor 2 [5] (filed as antagonist), 99%; on Cannabinoid receptor 1 [2], 47.4%. The Ki at Cannabinoid receptor 2 [4] amounted to 130 nM; at Cannabinoid receptor 1 [7], 2560 nM.

Regarding `CC1(C)Cc2ccc(C(=O)c3cn(Cc4ccccc4)c4ccccc34)cc2C1`, the results for the Activity on Cannabinoid receptor 2 [1] (filed as antagonist), at Cannabinoid receptor 2 [5] (filed as antagonist) and on Cannabinoid receptor 1 [2] (filed as antagonist) were 84.6%, 87% and 69.2%, respectively.

Consider `Cc1c(C(=O)c2ccc3c(c2)CC(C)(C)C3)c2ccccc2n1Cc1ccc(F)cc1`, for which the figures for the Activity at Cannabinoid receptor 2 [1] and on Cannabinoid receptor 1 [2] were 48.8% and 38.4%, respectively.

In general, IC50 refers to the concentration that inhibits the measured activity by half. Usually Kb stands for the affinity of an antagonist, worked out from how it opposes an agonist. In the case of `CCCCCn1cc(C(=O)c2ccc3c(c2)CC(C)(C)C3)c2ccccc21`, the deltaG on Cannabinoid receptor 2 [3] was -11.5 kcal/mol; at Cannabinoid receptor 1 [6] it was -10.2 kcal/mol. The Selectivity Index with CHO came out at 7.9. Besides, the Activity is 99.8% on Cannabinoid receptor 2 [1] (filed as antagonist), 108% at Cannabinoid receptor 2 [5] (filed as antagonist) and 93.4% at Cannabinoid receptor 1 [2] (filed as antagonist). Moreover, the Ki on Cannabinoid receptor 2 [4] came out at 4.9 nM; at Cannabinoid receptor 1 [7], 38.8 nM. Also, the concentration for half-maximal inhibition (IC50) on Cannabinoid receptor 2 [8] came to 1800 nM. Further, the Kb on Cannabinoid receptor 2 [8] (filed as antagonist) turned out to be 9.7 nM.

`CCC#CCn1c(C)c(C(=O)c2ccc3c(c2)CC(C)(C)C3)c2ccccc21`: the results for the Activity at Cannabinoid receptor 2 [1] and at Cannabinoid receptor 1 [2] were 30.2% and 16.4%, respectively.

Regarding `CC(C)Cn1cc(C(=O)c2ccc3c(c2)CC(C)(C)C3)c2ccccc21`, the Activity on Cannabinoid receptor 2 [1] (filed as antagonist) was 83.1%; at Cannabinoid receptor 1 [2] (filed as antagonist), 422%.

For `CC/C=C\Cn1cc(C(=O)c2ccc3c(c2)CC(C)(C)C3)c2ccccc21`, the Activity was 86.4% at Cannabinoid receptor 2 [1] (filed as antagonist), 106% at Cannabinoid receptor 2 [5] (filed as antagonist) and 60.7% on Cannabinoid receptor 1 [2] (filed as antagonist).

For the compound `CCCCCn1cc(C(=O)c2cccc3c2CC(C)(C)C3)c2ccccc21`, the deltaG at Cannabinoid receptor 2 [3] was -12.2 kcal/mol; at Cannabinoid receptor 1 [6], -12.1 kcal/mol. Besides, the Selectivity Index with CHO was found to be 1.1. The Activity at Cannabinoid receptor 2 [1] (filed as antagonist) was determined as 94.1%; at Cannabinoid receptor 2 [5] (filed as antagonist) it was 134%; on Cannabinoid receptor 1 [2] (filed as antagonist), 85.7%. The values for the Ki on Cannabinoid receptor 2 [4] and on Cannabinoid receptor 1 [7] were 1.36 nM and 1.46 nM, respectively.

In the case of `CCCn1c(C)c(C(=O)c2ccc3c(c2)CC(C)(C)C3)c2ccccc21`, the figures for the Activity on Cannabinoid receptor 2 [1] (filed as antagonist) and on Cannabinoid receptor 1 [2] were 73.9% and 44.4%, respectively.

Regarding `CCCCCCn1cc(C(=O)c2ccc3c(c2)CC(C)(C)C3)c2ccccc21`, the Activity on Cannabinoid receptor 2 [1] (filed as antagonist) turned out to be 83.6%; at Cannabinoid receptor 2 [5] (filed as antagonist), 102%; at Cannabinoid receptor 1 [2] (filed as antagonist) it was 79.1%.

Consider `CCCCn1cc(C(=O)c2ccc3c(c2)CC(C)(C)C3)c2ccccc21`, for which the Activity on Cannabinoid receptor 2 [1] (filed as antagonist) was 92.9%; on Cannabinoid receptor 2 [5] (filed as antagonist) it was 102%; at Cannabinoid receptor 1 [2] (filed as antagonist) it was 82.7%.

Regarding `CCCCCn1c(C)c(C(=O)c2ccc3c(c2)CC(C)(C)C3)c2ccccc21`, the Activity at Cannabinoid receptor 2 [1] (filed as antagonist) turned out to be 83.6%; on Cannabinoid receptor 1 [2] (filed as antagonist) it was 53.8%.

For `CCCCCCn1c(C)c(C(=O)c2ccc3c(c2)CC(C)(C)C3)c2ccccc21`, the Activity on Cannabinoid receptor 2 [1] (filed as antagonist) worked out at 55%; at Cannabinoid receptor 1 [2], 26.2%.

As for `Cc1c(C(=O)c2ccc3c(c2)CC(C)(C)C3)c2ccccc2n1Cc1ccccc1`, the Activity amounted to 51.2% on Cannabinoid receptor 2 [1] (filed as antagonist) and 18.1% at Cannabinoid receptor 1 [2].

In the case of `CC1(C)Cc2ccc(C(=O)c3c[nH]c4ccccc34)cc2C1`, the figures for the Activity at Cannabinoid receptor 2 [1] and on Cannabinoid receptor 1 [2] were 22.2% and 9.4%, respectively.

For `C=CCCCn1cc(C(=O)c2ccc3c(c2)CC(C)(C)C3)c2ccccc21`, the figures for the deltaG at Cannabinoid receptor 2 [3] and on Cannabinoid receptor 1 [6] were -10.7 and -9.36 °C, respectively. Also, the Activity amounted to 95.2% on Cannabinoid receptor 2 [1] (filed as antagonist), 92% on Cannabinoid receptor 2 [5] (filed as antagonist) and 80% on Cannabinoid receptor 1 [2] (filed as antagonist). Besides, the Ki is 15.6 nM at Cannabinoid receptor 2 [4] and 152 nM on Cannabinoid receptor 1 [7].

Turning to `C#CCn1cc(C(=O)c2ccc3c(c2)CC(C)(C)C3)c2ccccc21`, the Activity on Cannabinoid receptor 2 [1] (filed as antagonist) came to 56%; on Cannabinoid receptor 1 [2], 33.4%.

As to `CC/C=C\Cn1c(C)c(C(=O)c2ccc3c(c2)CC(C)(C)C3)c2ccccc21`, the Activity was determined as 82.9% on Cannabinoid receptor 2 [1] (filed as antagonist) and 43% at Cannabinoid receptor 1 [2].

For `C=CCn1cc(C(=O)c2ccc3c(c2)CC(C)(C)C3)c2ccccc21`, the Activity on Cannabinoid receptor 2 [1] (filed as antagonist) amounted to 60.6%; at Cannabinoid receptor 1 [2], 16%.

With `C#CCCCn1cc(C(=O)c2ccc3c(c2)CC(C)(C)C3)c2ccccc21`, the deltaG is -10.5 at Cannabinoid receptor 2 [3] and -8.91 °C on Cannabinoid receptor 1 [6]. Also, the Activity on Cannabinoid receptor 2 [1] (filed as antagonist) worked out at 92.8%; on Cannabinoid receptor 2 [5] (filed as antagonist), 96%; at Cannabinoid receptor 1 [2] (filed as antagonist), 71%. Further, the Ki on Cannabinoid receptor 2 [4] was 24 nM; on Cannabinoid receptor 1 [7] it was 325 nM.

As for `C#CCn1c(C)c(C(=O)c2ccc3c(c2)CC(C)(C)C3)c2ccccc21`, the Activity at Cannabinoid receptor 2 [1] (filed as antagonist) came out at 63%; on Cannabinoid receptor 1 [2] (filed as antagonist) it was 51.9%.

Turning to `COc1ccc(C(=O)c2c(C)n(CCN3CCOCC3)c3cc(I)ccc23)cc1`, the Activity at Cannabinoid receptor 2 [5] worked out at 67%.

As for `C#CCCCn1c(C)c(C(=O)c2ccc3c(c2)CC(C)(C)C3)c2ccccc21`, the deltaG is -9.89 on Cannabinoid receptor 2 [3] and -7.85 °C on Cannabinoid receptor 1 [6]. Also, the Activity came out at 93.1% on Cannabinoid receptor 2 [1] (filed as antagonist), 121% at Cannabinoid receptor 2 [5] (filed as antagonist) and 41.9% on Cannabinoid receptor 1 [2]. The Ki at Cannabinoid receptor 2 [4] worked out at 62.5 nM; on Cannabinoid receptor 1 [7] it was 1900 nM.

In the case of `Cn1cc(C(=O)c2ccc3c(c2)CC(C)(C)C3)c2ccccc21`, the Activity on Cannabinoid receptor 2 [1] was 23.9%; at Cannabinoid receptor 1 [2], 10.8%.

As to `CCCCCn1cc(C(=O)c2cccc3ccccc23)c2ccccc21`, the Selectivity Index in the test on CHO was 3.1. Also, the values for the inhibition constant (Ki) on Cannabinoid receptor 2 [4] and on Cannabinoid receptor 1 [7] were 2.94 nM and 9 nM, respectively.

In the case of `CC/C=C/Cn1cc(C(=O)c2ccc3c(c2)CC(C)(C)C3)c2ccccc21`, the Activity turned out to be 86.9% at Cannabinoid receptor 2 [1] (filed as antagonist), 81% on Cannabinoid receptor 2 [5] (filed as antagonist) and 84.2% on Cannabinoid receptor 1 [2] (filed as antagonist).

Turning to `C=CCCCn1c(C)c(C(=O)c2ccc3c(c2)CC(C)(C)C3)c2ccccc21`, the values for the Activity on Cannabinoid receptor 2 [1] (filed as antagonist) and on Cannabinoid receptor 1 [2] were 86.4% and 38.6%, respectively.

With `CC1(C)Cc2ccc(C(=O)c3cn(Cc4ccc(F)cc4)c4ccccc34)cc2C1`, the Activity at Cannabinoid receptor 2 [1] (filed as antagonist) was determined as 92.3%; on Cannabinoid receptor 2 [5] (filed as antagonist), 90%; at Cannabinoid receptor 1 [2] (filed as antagonist), 88%.

For the compound `CCC#CCn1cc(C(=O)c2ccc3c(c2)CC(C)(C)C3)c2ccccc21`, the Activity at Cannabinoid receptor 2 [1] (filed as antagonist) was 65.9%; on Cannabinoid receptor 1 [2] (filed as antagonist), 55.6%.

Consider `CC/C=C/Cn1c(C)c(C(=O)c2ccc3c(c2)CC(C)(C)C3)c2ccccc21`, for which the Activity is 73.7% on Cannabinoid receptor 2 [1] (filed as antagonist) and 35.1% on Cannabinoid receptor 1 [2].
